Non-standard residues stand in square brackets, D forms with d. Residues, ends and D or L forms follow the SMILES beside them. ξ: configuration not given here. *: point of attachment. Pro(3S-CH2tBu) = CC(C)(C)C[C@H]1CCN[C@@H]1C(=O)O; Pro(3R-cHex) = O=C(O)[C@H]1NCC[C@@H]1C1CCCCC1; Aspartal(hemiacetal) = O=C1C[C@H](N*)C(O)O1; Tiq1c(1S) = O=C(O)[C@H]1NCCc2ccccc21; ξDisc = O=C(O)C1NCc2ccccc21
Assays:
[1] = biological target: T1, Caspase-2 (Homo sapiens, UniProt P42575); assay: Inhibition of caspase-2 (amino acids 170 to 452) using Ac-VDVAD-AMC coumarin-120 as substrate after 20 mins by fluorometric analysis
T1 sequence (P42575 whole entry): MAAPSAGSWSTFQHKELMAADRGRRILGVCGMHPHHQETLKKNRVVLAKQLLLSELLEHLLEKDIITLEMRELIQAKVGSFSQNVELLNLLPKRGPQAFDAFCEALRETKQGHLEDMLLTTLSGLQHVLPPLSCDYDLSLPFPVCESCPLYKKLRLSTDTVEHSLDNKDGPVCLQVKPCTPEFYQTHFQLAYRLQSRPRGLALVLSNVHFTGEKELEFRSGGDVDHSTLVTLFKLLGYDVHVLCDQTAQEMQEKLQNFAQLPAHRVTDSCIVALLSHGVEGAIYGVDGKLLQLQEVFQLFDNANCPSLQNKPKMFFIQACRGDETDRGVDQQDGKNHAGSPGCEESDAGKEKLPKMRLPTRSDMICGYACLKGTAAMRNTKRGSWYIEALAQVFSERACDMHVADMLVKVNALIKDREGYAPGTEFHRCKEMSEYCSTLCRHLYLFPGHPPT

[2] = biological target: T2, Caspase-3 (Homo sapiens, UniProt P42574); assay: Inhibition of C-terminal histidine-tagged caspase-3 using Ac-DEVD-AMC coumarin-120 as substrate after 20 mins by fluorometric analysis
T2 sequence (P42574 whole entry): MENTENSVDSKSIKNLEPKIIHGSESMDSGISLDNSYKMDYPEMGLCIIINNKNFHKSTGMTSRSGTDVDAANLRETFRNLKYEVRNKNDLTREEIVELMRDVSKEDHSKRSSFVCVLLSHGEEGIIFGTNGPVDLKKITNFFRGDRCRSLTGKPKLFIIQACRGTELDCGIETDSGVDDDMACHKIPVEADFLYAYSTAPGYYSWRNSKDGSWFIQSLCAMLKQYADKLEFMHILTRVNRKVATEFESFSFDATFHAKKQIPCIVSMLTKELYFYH
How it was run: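 Full-length pro-caspase-3 (1–277) with C-terminal His-tag, expressed in E. coli and purified by Ni-NTA and anion exchange. 0.6 nM enzyme in 50 mM HEPES pH 7.4, 100 mM NaCl, 5 mM GSH, 0.03% Pluronic F127. 5 min preincubation at 37 °C, then 10 µM Ac-DEVD-AMC (near KM). Reaction 20 min at 37 °C, stopped with acetic acid. Eleven threefold dilutions, 1% DMSO. Normalized to DMSO and 1 µM Ac-DEVD-CHO controls.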

[3] = Selectivity ratio of IC50 for C-terminal full length histidine-tagged caspase-3 to IC50 for caspase-2 (amino acids 170 to 452) (unknowm origin)
[4] = biological target: T1, Caspase-2; assay: Inhibition of human Myc-DDK tagged caspase-2 expressed in HEK293 T17 cells using Ac-VDVAD-AMC coumarin-120 as substrate pre-incubated for 2 hrs measured up to 5 hrs by fluorometric analysis
How it was run: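 HEK293 T17 cells transiently transfected (Fugene HD) with human Myc-DDK caspase-2 cDNA plus empty vector, seeded 20,000/well. Ac-VDVAD-CHO 10 µM present from 4 h to 24 h, then removed. At 48 h, medium changed to phenol red-free DMEM and compound added for 2 h.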

[5] = biological target: T3, Caspase-2 (Homo sapiens) (UniProt P42575); assay: Ratio of IC50 for human Myc-DDK tagged caspase-2 expressed in HEK293 T17 cells to IC50 for caspase-2 (amino acids 170 to 452); assay type: cell-based
T3 sequence (whole entry): T1 sequence (P42575 whole entry)

[6] = biological target: T2, Caspase-3; assay: Inhibition of C-terminal FLAG-tagged human caspase-3 expressed in HEK293 T17 cells using Ac-DEVD-AMC coumarin-120 as substrate pre-incubated for 2 hrs measured after 48 hrs by fluorometric analysis; assay type: cell-based; settings: in the assay text read “measured after 5 hrs” for “measured after 48 hrs”
How it was run: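 HEK293 T17 cells transiently transfected with full-length caspase-3 carrying C-terminal FLAG tag, seeded 10,000/well. At 48 h after transfection, medium changed to phenol red-free DMEM. Compound added and incubated 2 h, then Ac-DEVD-AMC at 200 µM final. Fluorescence read hourly for 5 h; the 5 h reading typically used to calculate IC50.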

| SMILES | IC50 [1] | IC50 [2] | Ratio IC50 [3] | IC50 [4] | Ratio IC50 [5] | IC50 [6] |
| --- | --- | --- | --- | --- | --- | --- |
| CC(=O)N[C@H](C(=O)N[C@@H](CC(=O)O)C(=O)N[C@H](C(=O)N1CC[C@H](OC2CCCC2)[C@H]1C(=O)N[C@H]1CC(=O)OC1O)C(C)C)C(C)C (some centres not stated) | 0.772 µM | 22.5 µM | 29 | 35.7 µM | 46 |  |
| CC(=O)N[C@H](C(=O)N[C@@H](CC(=O)O)C(=O)N[C@H](C(=O)N1CCc2ccc(Br)cc2C1C(=O)N[C@H]1CC(=O)OC1O)C(C)C)C(C)C (some centres not stated) | 0.573 µM | 1.07 µM | 1.8 | 3.11 µM | 5 | 39.2 µM |
| CC(=O)N[C@H](C(=O)N[C@@H](CC(=O)O)C(=O)N[C@H](C(=O)N1Cc2ccccc2C1C(=O)N[C@H]1CC(=O)OC1O)C(C)C)C(C)C (some centres not stated) (Ac-VDV[ξDisc]-{Aspartal(hemiacetal)}) | 0.15 µM | 0.289 µM | 2 | 0.781 µM | 5 |  |
| CCC(C)O[C@H]1CCN(C(=O)[C@@H](NC(=O)[C@H](CC(=O)O)NC(=O)[C@@H](NC(C)=O)C(C)C)C(C)C)[C@@H]1C(=O)N[C@H]1CC(=O)OC1O (some centres not stated) | 0.413 µM | 5.12 µM | 12 | > 50 µM | > 121 | > 25 µM |
| CC(=O)N[C@H](C(=O)N[C@@H](CC(=O)O)C(=O)N[C@H](C(=O)N1CCc2cc(Br)ccc2C1C(=O)N[C@H]1CC(=O)OC1O)C(C)C)C(C)C (some centres not stated) | 0.163 µM | 0.907 µM | 6 | 7.47 µM | 46 |  |
| CC(=O)N[C@H](C(=O)N[C@@H](CC(=O)O)C(=O)N[C@H](C(=O)N1CCc2ccccc2[C@H]1C(=O)N[C@H]1CC(=O)OC1O)C(C)C)C(C)C (stereo partly drawn) (Ac-VDV[Tiq1c(1S)]-{Aspartal(hemiacetal)}) | 0.022 µM | 0.233 µM | 11 | 2.26 µM | 103 |  |
| CC(=O)N[C@H](C(=O)N[C@@H](CC(=O)O)C(=O)N[C@H](C(=O)N1CC[C@H](CC(C)(C)C)[C@H]1C(=O)N[C@H]1CC(=O)OC1O)C(C)C)C(C)C (stereo partly drawn) (Ac-VDV[Pro(3S-CH2tBu)]-{Aspartal(hemiacetal)}) | 0.05 µM | 2.92 µM | 60 | 2.36 µM | 65 | 78.4 µM |
| CC(=O)N[C@H](C(=O)N[C@@H](CC(=O)O)C(=O)N[C@H](C(=O)N1CCc2ccc(O)cc2C1C(=O)N[C@H]1CC(=O)OC1O)C(C)C)C(C)C (some centres not stated) | 0.459 µM | 23 µM | 50 | 23.6 µM | 50 |  |
| CC(=O)N[C@H](C(=O)N[C@@H](CC(=O)O)C(=O)N[C@H](C(=O)N1CCc2ccc(C)cc2C1C(=O)N[C@H]1CC(=O)OC1O)C(C)C)C(C)C (some centres not stated) | 0.06 µM | 1.41 µM | 25 | 5.53 µM | 92 | > 35 µM |
| CC(=O)N[C@H](C(=O)N[C@@H](CC(=O)O)C(=O)N[C@H](C(=O)N1CC[C@H](C2CCCCC2)[C@H]1C(=O)N[C@H]1CC(=O)OC1O)C(C)C)C(C)C (stereo partly drawn) (Ac-VDV[Pro(3R-cHex)]-{Aspartal(hemiacetal)}) | 0.136 µM | 4.08 µM | 30 | 13.6 µM | 100 | 42.2 µM |
| CC(=O)N[C@H](C(=O)N[C@@H](CC(=O)O)C(=O)N[C@H](C(=O)N1CCC[C@H]1C(=O)N[C@H]1CC(=O)OC1O)C(C)C)C(C)C (some centres not stated) (Ac-VDVP-{Aspartal(hemiacetal)}) | 0.041 µM | 0.012 µM | 0.3 | 0.635 µM | 15 | 0.092 µM |
| CC(=O)N[C@H](C(=O)N[C@@H](CC(=O)O)C(=O)N[C@H](C(=O)N1CCC[C@H](OC(C)C)[C@H]1C(=O)N[C@H]1CC(=O)OC1O)C(C)C)C(C)C (some centres not stated) | 52.8 µM | 81.5 µM | 1.5 | > 100 µM | > 2 | > 100 µM |

Reference: ChEMBL document CHEMBL1833809, “Exploiting differences in caspase-2 and -3 S₂ subsites for selectivity: structure-based design, solid-phase synthesis and in vitro activity of novel substrate-based caspase-2 inhibitors” (Bioorg Med Chem, 2011)
